Results on 3 compounds are retold here after ChEMBL document CHEMBL5385966, “Synthesis and biological evaluation of new naphthalimide-thiourea derivatives as potent antimicrobial agents active against multidrug-resistant Staphylococcus aureus and Mycobacterium tuberculosis” (RSC Med Chem, 2024).

SMILES strings stand for the structures. Converted amounts (≈) assume the structure as drawn. The source made the active and inactive calls. No cut-off for these calls is given here.

Data set [1] relates to Staphylococcus aureus. The data set can be described thus: Antibacterial activity against methicillin/ceftriaxone/meropenem/vancomycin/teicoplanin-resistant Staphylococcus aureus VRS4 clinical isolate assessed as bacterial growth inhibition incubated for 16 to 18 hrs by CLSI based antibiotic susceptibility testing method. It is filed as functional. As to conditions: time 16-18 hrs. The gist of the method:
(§1)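 Broth microdilution in cation-adjusted Mueller-Hinton broth. Compounds were tested at […], with levofloxacin as reference and medium-only controls. Plates were incubated at 37 °C for 16-18 h. MIC was the lowest concentration with no visible growth; three independent determinations, each in duplicate.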

In data set [2] the test system is Staphylococcus aureus. The data set can be described thus: Antibacterial activity against methicillin-sensitive Staphylococcus aureus ATCC 29213 clinical isolate assessed as bacterial growth inhibition incubated for 16 to 18 hrs by CLSI based antibiotic susceptibility testing method. It is filed as functional. The conditions noted are these: time 16-18 hrs. The gist of the method:
as §1

Data set [3] deals with Staphylococcus aureus. The data set can be described thus: Antibacterial activity against methicillin/ceftriaxone/meropenem-resistant Staphylococcus aureus NRS10193 clinical isolate assessed as bacterial growth inhibition incubated for 16 to 18 hrs by CLSI based antibiotic susceptibility testing method. It is filed as functional. The conditions noted are these: time 16-18 hrs. The gist of the method:
as §1

A short description of data set [4]: Cytotoxicity against African green monkey Vero cells by MTT assay. It is filed as toxicity, cell-based. As to conditions: chlorocebus sabaeus. The essentials:
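Vero cells were seeded at ~10³ per well at 37 °C, 5% CO2. After 24 h, compounds were added at 5-100 mg/L for 72 h. […] was added for 4 h, formazan was dissolved in DMSO and read at 540 nm. CC50 was taken as the lowest concentration reducing viability by 50%; doxorubicin was the positive control; triplicate.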

Data set [5] deals with Staphylococcus aureus. The data set can be described thus: Antibacterial activity against methicillin/ceftriaxone/meropenem-resistant Staphylococcus aureus NRS10191 clinical isolate assessed as bacterial growth inhibition incubated for 16 to 18 hrs by CLSI based antibiotic susceptibility testing method. It is filed as functional. As to conditions: time 16-18 hrs. The gist of the method:
as §1

Data set [6] relates to Staphylococcus aureus. In words: Antibacterial activity against methicillin/ceftriaxone/meropenem/gentamycin/linezolid-resistant Staphylococcus aureus NRS10100 clinical isolate assessed as bacterial growth inhibition incubated for 16 to 18 hrs by CLSI based antibiotic susceptibility testing method. It is filed as functional. As to conditions: time 16-18 hrs. The essentials:
as §1

Data set [7] deals with Staphylococcus aureus. The data set can be described thus: Antibacterial activity against methicillin/ceftriaxone/meropenem/gentamycin/linezolid-resistant Staphylococcus aureus NRS10119 clinical isolate assessed as bacterial growth inhibition incubated for 16 to 18 hrs by CLSI based antibiotic susceptibility testing method. It is filed as functional. The conditions noted are these: time 16-18 hrs. The gist of the method: as §1

Data set [8] has as its system Staphylococcus aureus. In words: Antibacterial activity against methicillin/ceftriaxone/meropenem-resistant Staphylococcus aureus NRS10129 clinical isolate assessed as bacterial growth inhibition incubated for 16 to 18 hrs by CLSI based antibiotic susceptibility testing method. It is filed as functional. As to conditions: time 16-18 hrs. The essentials: as §1
Data set [9] in a line: Selectivity index, ratio of CC50 for African green monkey Vero cells to MIC for Staphylococcus aureus ATCC 29213. It is filed as toxicity, cell-based. As to conditions: read-out: Selectivity Index.
Data set [10] has as its system Mycolicibacterium fortuitum. In words: Antimycobacterial activity against Mycobacterium fortuitum ATCC 6841 assessed as bacterial growth inhibition incubated for 72 hrs by resazurin dye based broth microdilution method. It is filed as functional, organism-based. The gist of the method:
(§2)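 Broth microdilution in Middlebrook 7H9 with 10% ADC-Tween-80 (0.2% glycerol, 0.05% Tween-80), inoculum ~10⁶ cfu/mL. Compounds came from 10 mg/mL DMSO stocks and were tested as two-fold serial dilutions at 37 °C, 7 days for M. tuberculosis H37Rv and 72 h for NTM. Growth was read visually with PrestoBlue resazurin dye; MIC was the lowest concentration preventing growth. Triplicate determinations, each in duplicate.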

Another data set deals with Escherichia coli. In words: Antibacterial activity against Escherichia coli ATCC 25922 assessed as bacterial growth inhibition incubated for 16 to 18 hrs by CLSI based antibiotic susceptibility testing method. It is filed as functional, organism-based. As to conditions: time 16-18 hrs. The gist of the method: as §1
Data set [11] relates to Mycobacterium tuberculosis. The data set can be described thus: Antimycobacterial activity against Mycobacterium tuberculosis H37Rv ATCC 27294 assessed as bacterial growth inhibition incubated for 7 days by resazurin dye based broth microdilution method. It is filed as functional. As to conditions: H37Rv ATCC 27294, 168 h, time 7 day. The essentials:
as §2

The test system of data set [12] is Staphylococcus aureus. In words: Antibacterial activity against methicillin/ceftriaxone/meropenem-resistant Staphylococcus aureus NRS10192 clinical isolate assessed as bacterial growth inhibition incubated for 16 to 18 hrs by CLSI based antibiotic susceptibility testing method. It is filed as functional. The conditions noted are these: time 16-18 hrs. The essentials:
as §1

Data set [13] deals with Staphylococcus aureus. In words: Antibacterial activity against methicillin/ceftriaxone/meropenem-resistant Staphylococcus aureus NRS10198 clinical isolate assessed as bacterial growth inhibition incubated for 16 to 18 hrs by CLSI based antibiotic susceptibility testing method. It is filed as functional. The conditions noted are these: time 16-18 hrs. The essentials: as §1

Data set [14] concerns Staphylococcus aureus. The data set can be described thus: Antibacterial activity against methicillin/ceftriaxone/meropenem/vancomycin/teicoplanin-resistant Staphylococcus aureus VRS12 clinical isolate assessed as bacterial growth inhibition incubated for 16 to 18 hrs by CLSI based antibiotic susceptibility testing method. The conditions noted are these: time 16-18 hrs. It is filed as functional. The gist of the method:
as §1

Data set [15] deals with Staphylococcus aureus. In words: Antibacterial activity against methicillin/ceftriaxone/meropenem-resistant Staphylococcus aureus NRS10186 clinical isolate assessed as bacterial growth inhibition incubated for 16 to 18 hrs by CLSI based antibiotic susceptibility testing method. It is filed as functional. The conditions noted are these: time 16-18 hrs. The essentials:
as §1

The test system of data set [16] is Staphylococcus aureus. The data set can be described thus: Antibacterial activity against methicillin/ceftriaxone-resistant Staphylococcus aureus NRS10194 clinical isolate assessed as bacterial growth inhibition incubated for 16 to 18 hrs by CLSI based antibiotic susceptibility testing method. It is filed as functional. The conditions noted are these: time 16-18 hrs. The gist of the method:
as §1

Data set [17] has as its system Staphylococcus aureus. The data set can be described thus: Antibacterial activity against methicillin/ceftriaxone/meropenem/gentamycin/vancomycin/teicoplanin-resistant Staphylococcus aureus VRS1 clinical isolate assessed as bacterial growth inhibition incubated for 16 to 18 hrs by CLSI based antibiotic susceptibility testing method. The conditions noted are these: time 16-18 hrs. It is filed as functional. The gist of the method: as §1

The test system of the next data set is Mycobacteroides chelonae. The data set can be described thus: Antimycobacterial activity against Mycobacteroides chelonae ATCC 35752 assessed as bacterial growth inhibition incubated for 72 hrs by resazurin dye based broth microdilution method. It is filed as functional, organism-based. The gist of the method:
as §2
A general note: Alamar Blue is a resazurin reagent that responds to reducing activity.

Another data set relates to Klebsiella pneumoniae. In words: Antibacterial activity against Klebsiella pneumoniae BAA 1705 assessed as bacterial growth inhibition incubated for 16 to 18 hrs by CLSI based antibiotic susceptibility testing method. It is filed as functional, organism-based. As to conditions: time 16-18 hrs. The gist of the method:
as §1

The test system of data set [18] is Mycobacteroides abscessus. The data set can be described thus: Antimycobacterial activity against Mycobacterium abscessus ATCC 19977 assessed as bacterial growth inhibition incubated for 72 hrs by resazurin dye based broth microdilution method. It is filed as functional, organism-based. The gist of the method:
as §2

The subject of a further data set is Pseudomonas aeruginosa. The data set can be described thus: Antibacterial activity against Pseudomonas aeruginosa ATCC 27853 assessed as bacterial growth inhibition incubated for 16 to 18 hrs by CLSI based antibiotic susceptibility testing method. The conditions noted are these: time 16-18 hrs. It is filed as functional, organism-based. The essentials: as §1

For a further data set, the system named is Acinetobacter baumannii. In words: Antibacterial activity against Acinetobacter baumannii BAA 1605 assessed as bacterial growth inhibition incubated for 16 to 18 hrs by CLSI based antibiotic susceptibility testing method. As to conditions: time 16-18 hrs. It is filed as functional, organism-based. The essentials:
as §1

Data set [19] relates to Staphylococcus aureus. In words: Antibacterial activity against Staphylococcus aureus ATCC 29213 assessed as bacterial growth inhibition incubated for 16 to 18 hrs by CLSI based antibiotic susceptibility testing method. As to conditions: time 16-18 hrs. It is filed as functional. The essentials: as §1

Usually MIC stands for the least concentration at which growth counts as inhibited. One may read the CC50 as the concentration giving 50% cytotoxicity. Consider `O=C(CN1C(=O)c2cccc3cccc(c23)C1=O)NC1CCN(C(=S)Nc2ccccc2)CC1`, for which the MIC in the data set with Staphylococcus aureus [1] was found to be 2 µg/mL (≈ 4.23 µM); with Staphylococcus aureus [2], 4 µg/mL (≈ 8.46 µM); in the data set on Staphylococcus aureus [3], 2 µg/mL (≈ 4.23 µM); in the data set on Staphylococcus aureus [5], 2 µg/mL (≈ 4.23 µM); in the data set with Staphylococcus aureus [6], 4 µg/mL (≈ 8.46 µM); in the data set with Staphylococcus aureus [7], 2 µg/mL (≈ 4.23 µM). In addition, the MIC is 4 µg/mL (≈ 8.46 µM) in the data set with Staphylococcus aureus [8]; greater than 64 µg/mL in [11]; 1 µg/mL (≈ 2.12 µM) in the data set with Staphylococcus aureus [12]; 2 µg/mL (≈ 4.23 µM) in the data set with Staphylococcus aureus [13]; 4 µg/mL (≈ 8.46 µM) in the data set on Staphylococcus aureus [14]; 2 µg/mL (≈ 4.23 µM) with Staphylococcus aureus [15]. Also, the MIC in the data set on Staphylococcus aureus [16] was 4 µg/mL (≈ 8.46 µM); in the data set on Staphylococcus aureus [17], 2 µg/mL (≈ 4.23 µM); with Staphylococcus aureus [19], 4 µg/mL (≈ 8.46 µM). Also, the CC50 in [4] is greater than 200 µg/mL. In data set [9], the selectivity ratio is greater than 50. Besides, the “growth inhibition (GI)” value (in data set [10]; in the data set on Escherichia coli; with Mycobacteroides chelonae; in the data set with Klebsiella pneumoniae; in data set [18]; in the data set on Pseudomonas aeruginosa) was “inactive” in each case. Moreover, the “growth inhibition (GI)” value in the data set on Acinetobacter baumannii was “inactive”.

On to `CN[C@H](CC(C)C)C(=O)N[C@H]1C(=O)N[C@@H](CC(N)=O)C(=O)N[C@H]2C(=O)N[C@H]3C(=O)N[C@H](C(=O)N[C@H](C(=O)O)c4cc(O)cc(O)c4-c4cc3ccc4O)[C@H](O)c3ccc(c(Cl)c3)Oc3cc2cc(c3O[C@@H]2O[C@H](CO)[C@@H](O)[C@H](O)[C@H]2O[C@H]2C[C@](C)(N)[C@H](O)[C@H](C)O2)Oc2ccc(cc2Cl)[C@H]1O` [VANCOMYCIN], for which the MIC in the data set with Staphylococcus aureus [1], with Staphylococcus aureus [14] and in the data set with Staphylococcus aureus [17] was greater than 64 µg/mL throughout.

As for `O=C(CN1C(=O)c2cccc3cccc(c23)C1=O)N1CCC(NC(=S)NC2CCCCCC2)CC1`, the MIC in the data set with Staphylococcus aureus [1], in the data set with Staphylococcus aureus [2], with Staphylococcus aureus [3], in the data set on Staphylococcus aureus [5], in the data set with Staphylococcus aureus [6] and in the data set with Staphylococcus aureus [7] was 0.25 µg/mL (≈ 0.507 µM) throughout. Further, the MIC was 0.25 µg/mL (≈ 0.507 µM) in the data set on Staphylococcus aureus [8]; greater than 64 µg/mL in data set [11]; 0.25 µg/mL (≈ 0.507 µM) in the data set with Staphylococcus aureus [12]; 0.25 µg/mL (≈ 0.507 µM) in the data set on Staphylococcus aureus [13]; 0.25 µg/mL (≈ 0.507 µM) with Staphylococcus aureus [14]; 0.25 µg/mL (≈ 0.507 µM) in the data set on Staphylococcus aureus [15]. In addition, the MIC with Staphylococcus aureus [16], in the data set on Staphylococcus aureus [17] and in the data set on Staphylococcus aureus [19] was 0.25 µg/mL (≈ 0.507 µM) each time. This compound yielded a CC50 in data set [4] greater than 100 µg/mL. Also, the selectivity ratio in data set [9] is greater than 400. The “growth inhibition (GI)” value (in data set [10]; in the data set with Escherichia coli; in the data set with Mycobacteroides chelonae; in the data set with Klebsiella pneumoniae; in data set [18]; with Pseudomonas aeruginosa) was “inactive” throughout. The “growth inhibition (GI)” value in the data set on Acinetobacter baumannii is “inactive”.
